Measurements taken from ChEMBL document CHEMBL1275497, “Genetic and structural insights into the dissemination potential of the extremely broad-spectrum class A beta-lactamase KPC-2 identified in an Escherichia coli strain and an Enterobacter cloacae strain isolated from the same patient in France” (2008).
Values after ≈ are worked out from the molar mass of the structure shown.

Experiments:
[1] = test system: Escherichia coli; assay: Activity of Escherichia coli 2138 beta-lactamase KPC-2 by spectrophotometry
Procedure, shortened: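 KPC-2 was expressed in E. coli BL21(DE3) grown in LB with 50 µg/ml kanamycin and induced with 0.4 mM IPTG. It was purified by Q Sepharose, then Bioscale S cation exchange with a 0–1 M NaCl gradient in 40 mM Bis-Tris pH 5.9, then Superdex 75. Km and kcat were measured spectrophotometrically at 37°C in 50 mM phosphate buffer, pH 7.0, using previously described absorption coefficients.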

[2] = test system: Enterobacter cloacae; assay: Antimicrobial activity against blaKPC-2, blaKLUC-2 and blaTEM-1 producing Enterobacter cloacae 7506 by Etest method; format: functional
[3] = test system: Escherichia coli; assay: Antimicrobial activity against Escherichia coli J53 harboring blaKPC-2 and blaTEM-1 gene by Etest method in presence of beta-lactamase inhibitor clavulanic acid; format: functional
Procedure, shortened: (§1)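 MIC by Etest on E. coli J53 (Rifr) recipient and its transconjugants. Transconjugants came from liquid and solid mating at 1:1 and 4:1 recipient:donor ratios in brain heart infusion (37°C, 3 h), then filter mating for 18 h at 37°C. Selection was on LB agar with ampicillin (100 µg/ml), ticarcillin (50 µg/ml) and rifampin (1000 µg/ml).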

[4] = test system: Escherichia coli; assay: Antimicrobial activity against Escherichia coli TOP10 by Etest method in presence of beta-lactamase inhibitor clavulanic acid; format: functional
Procedure, shortened: (§2)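 MIC by Etest on E. coli Top10 host and its transformants. Transformants were obtained by electroporating plasmid DNA extracted from the clinical E. coli isolate.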

[5] = test system: Escherichia coli; assay: Antimicrobial activity against Escherichia coli TOP10 by Etest method; format: functional
[6] = test system: Escherichia coli; assay: Antimicrobial activity against Escherichia coli J53 by Etest method; format: functional
[7] = test system: Escherichia coli; assay: Antimicrobial activity against Escherichia coli J53 by Etest method in presence of beta-lactamase inhibitor clavulanic acid; format: functional; procedure, shortened: as §1
[8] = test system: Escherichia coli; assay: Antimicrobial activity against blaKPC-2 and blaTEM-1 producing Escherichia coli 2138 by Etest method; format: functional
[9] = test system: Escherichia coli; assay: Antimicrobial activity against blaKPC-2 and blaTEM-1 Escherichia coli 2138 by Etest method in presence of beta-lactamase inhibitor clavulanic acid; format: functional
Procedure, shortened: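 MIC read by Etest on the clinical E. coli isolate recovered from a patient hospitalized in France.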

[10] = test system: Enterobacter cloacae; assay: Antimicrobial activity against blaKPC-2, blaKLUC-2 and blaTEM-1 producing Enterobacter cloacae 7506 by Etest method in presence of beta-lactamase inhibitor clavulanic acid; format: functional
[11] = test system: Escherichia coli; assay: Antimicrobial activity against Escherichia coli J53 harboring blaKPC-2 and blaTEM-1 by Etest method; format: functional
Procedure, shortened: (§3)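 Strain is an E. coli J53 (rifampin-resistant) transconjugant from E. cloacae 7506. Donor and recipient were mixed at 1:1 and 4:1, shaken in brain heart infusion at 37°C for 3 h, then held on a filter on BHI agar for 18 h at 37°C. Transconjugants were selected on LB agar with ampicillin 100 µg/ml, ticarcillin 50 µg/ml and rifampin 1000 µg/ml. MICs were read by Etest.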

[12] = test system: Escherichia coli; assay: Antimicrobial activity against Escherichia coli TOP10 harboring blaKPC-2 and blaTEM-1 gene by Etest method in presence of beta-lactamase inhibitor clavulanic acid; format: functional; procedure, shortened: as §2
[13] = test system: Escherichia coli; assay: Antimicrobial activity against Escherichia coli TOP10 harboring blaKPC-2 and blaTEM-1 gene by Etest method; format: functional
Procedure, shortened: (§4)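 Strain is an E. coli Top10 transformant obtained by electroporation of plasmid DNA extracted from E. coli 2138. MICs were read by Etest.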

[14] = test system: Escherichia coli; assay: Antimicrobial activity against blaKPC-2 producing Escherichia coli DH5alpha by Etest method; conditions: DH5[alpha]
[15] = test system: Escherichia coli; assay: Antimicrobial activity against Escherichia coli TOP10 harboring blaKPC-2 and blaTEM-1 gene by Etest method in presence of beta-lactamase inhibitor Tazobactam; format: functional; procedure, shortened: as §4
[16] = test system: Enterobacter cloacae; assay: Antimicrobial activity against blaKPC-2, blaKLUC-2 and blaTEM-1 producing Enterobacter cloacae 7506 by Etest method in presence of beta-lactamase inhibitor Tazobactam; format: functional
[17] = test system: Escherichia coli; assay: Antimicrobial activity against Escherichia coli J53 harboring blaKPC-2 and blaTEM-1 gene by Etest method in presence of beta-lactamase inhibitor Tazobactam; format: functional; procedure, shortened: as §3
[18] = test system: Escherichia coli; assay: Antimicrobial activity against blaKPC-2 and blaTEM-1 producing Escherichia coli 2138 by Etest method in presence of beta-lactamase inhibitor Tazobactam; format: functional
[19] = test system: Escherichia coli; assay: Antimicrobial activity against Escherichia coli J53 by Etest method in presence of beta-lactamase inhibitor Tazobactam; format: functional
[20] = test system: Escherichia coli; assay: Antimicrobial activity against Escherichia coli TOP10 by Etest method in presence of beta-lactamase inhibitor Tazobactam; format: functional

| Structure (SMILES) | Km [1] | kcat [1] | MIC [2] | MIC [5] | MIC [6] | MIC [8] | MIC [11] | MIC [13] | also measured |
| --- | --- | --- | --- | --- | --- | --- | --- | --- | --- |
| CC(=O)OCC1=C(C(=O)O)N2C(=O)[C@@H](NC(=O)Cc3cccs3)[C@H]2SC1 | 141 µM | 106 s⁻¹ |  |  |  |  |  |  |  |
| CC1(C)S[C@@H]2[C@H](NC(=O)Cc3ccccc3)C(=O)N2[C@H]1C(=O)O | 44 µM | 45 s⁻¹ |  |  |  |  |  |  |  |
| CC1(C)S[C@@H]2[C@H](NC(=O)[C@H](N)c3ccccc3)C(=O)N2[C@H]1C(=O)O | 29 µM | 20 s⁻¹ |  |  |  |  |  |  |  |
| CO/N=C(\C(=O)N[C@@H]1C(=O)N2C(C(=O)O)=C(COC(N)=O)CS[C@H]12)c1ccco1 | 160 µM | 66 s⁻¹ |  |  |  |  |  |  |  |
| CO/N=C(\C(=O)N[C@@H]1C(=O)N2C(C(=O)[O-])=C(C[n+]3cccc4c3CCC4)CS[C@H]12)c1csc(N)n1 | 251 µM | 12 s⁻¹ |  |  |  |  |  |  |  |
| CC1(C)S[C@@H]2[C@H](NC(=O)[C@H](N)c3ccc(O)cc3)C(=O)N2[C@H]1C(=O)O [AMOXICILLIN] |  |  | > 256 µg/mL | 3 µg/mL (≈ 8.21 µM) | 3 µg/mL (≈ 8.21 µM) | > 256 µg/mL | > 256 µg/mL | > 256 µg/mL | MIC [3]: 16 µg/mL; MIC [4]: 2 µg/mL; MIC [7]: 2 µg/mL; MIC [9]: 24 µg/mL; MIC [10]: 96 µg/mL; MIC [12]: 48 µg/mL |
| C[C@H]1[C@H](NC(=O)/C(=N\OC(C)(C)C(=O)O)c2csc(N)n2)C(=O)N1S(=O)(=O)O [AZTREONAM] | 35 µM | 3 s⁻¹ |  | 0.047 µg/mL (≈ 0.108 µM) | < 0.016 µg/mL | 64 µg/mL (≈ 147 µM) | 8 µg/mL (≈ 18.4 µM) | 24 µg/mL (≈ 55.1 µM) |  |
| CO/N=C(\C(=O)N[C@@H]1C(=O)N2C(C(=O)O)=C(COC(C)=O)CS[C@H]12)c1csc(N)n1 [CEFOTAXIME] | 174 µM | 66 s⁻¹ | > 32 µg/mL | 0.047 µg/mL (≈ 0.103 µM) | 0.032 µg/mL (≈ 0.0703 µM) | 16 µg/mL (≈ 35.1 µM) | 4 µg/mL (≈ 8.78 µM) | 12 µg/mL (≈ 26.3 µM) |  |
| CC(C)(O/N=C(\C(=O)N[C@@H]1C(=O)N2C(C(=O)[O-])=C(C[n+]3ccccc3)CS[C@H]12)c1csc(N)n1)C(=O)O [CEFTAZIDIME] |  |  | 32 µg/mL (≈ 58.5 µM) | 0.19 µg/mL (≈ 0.348 µM) | 0.064 µg/mL (≈ 0.117 µM) | 8 µg/mL (≈ 14.6 µM) | 2 µg/mL (≈ 3.66 µM) | 6 µg/mL (≈ 11 µM) | MIC [14]: 32 µg/mL (≈ 58.5 µM) |
| C[C@@H](O)[C@H]1C(=O)N2C(C(=O)O)=C(SCCNC=N)C[C@H]12 [IMIPENEM ANHYDROUS] | 88 µM | 20 s⁻¹ | 3 µg/mL (≈ 10 µM) | 0.19 µg/mL (≈ 0.635 µM) | 0.094 µg/mL (≈ 0.314 µM) | 3 µg/mL (≈ 10 µM) | 0.5 µg/mL (≈ 1.67 µM) | 1.5 µg/mL (≈ 5.01 µM) |  |
| CCN1CCN(C(=O)N[C@@H](C(=O)N[C@@H]2C(=O)N3[C@@H]2SC(C)(C)[C@@H]3C(=O)O)c2ccccc2)C(=O)C1=O [PIPERACILLIN] | 51 µM | 40 s⁻¹ | > 256 µg/mL | 0.75 µg/mL (≈ 1.45 µM) | 0.38 µg/mL (≈ 0.734 µM) | > 256 µg/mL | > 256 µg/mL | > 256 µg/mL | MIC [15]: > 256 µg/mL; MIC [16]: > 256 µg/mL; MIC [17]: > 256 µg/mL; MIC [18]: > 256 µg/mL; MIC [19]: 0.38 µg/mL; MIC [20]: 0.75 µg/mL |
| CC1(C)S[C@@H]2[C@H](NC(=O)[C@H](C(=O)O)c3ccsc3)C(=O)N2[C@H]1C(=O)O [TICARCILLIN] |  |  | > 256 µg/mL | 1.5 µg/mL (≈ 3.9 µM) | 1.5 µg/mL (≈ 3.9 µM) | > 256 µg/mL | > 256 µg/mL | > 256 µg/mL |  |
